In the EternaBench riboswitch data:

Tested on: MS2 coat protein
Assay: apparent Kd, MS2 coat protein; higher = weaker binding; RNA-MaP array; FMN 200 µM where present
Summary of the method: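 In 100 mM Tris-HCl pH 7.5, 80 mM KCl, 4 mM MgCl2, BSA, DTT, yeast tRNA and Tween-20, SNAP-549-labelled MS2 coat protein was titrated from 0.7 or 1.5 nM, doubling to 3 µM, over designs transcribed by stalled E. coli RNA polymerase on Illumina sequencing-chip clusters. This was done first without ligand, then with ligand held constant. After green signal was normalised to red-channel RNA signal and control-cluster median Fmax, the apparent Kd was taken as the median of filtered per-cluster binding-curve fits.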

[1] = designed as: OFF switch for flavin mononucleotide, no ligand
[2] = ligand present: flavin mononucleotide, designed as: OFF switch for flavin mononucleotide
[3] = designed as: ON switch for flavin mononucleotide, no ligand
[4] = ligand present: flavin mononucleotide, designed as: ON switch for flavin mononucleotide

Sequence | apparent Kd [1] [nM] | apparent Kd [2] [nM] | apparent Kd [3] [nM] | apparent Kd [4] [nM]
AUUGUUCGAGAGAAGGGAACAUGAGGAUCACCCAUGUUACCUCACCUGGUGACGGAACUCCAAGUUCAGGAUAUCUCGAGCGAU | 5.63 | 8.59 | – | –
AUUUAAAUGUCAGGAUAUGUUAGUUUAUACAUAGUAGAAGGGAUAAUUAUACUCAUGUACAUGAGGAUCACCCAUGUUAAAUAA | – | – | 206 | 107
AUUUAGAGAGGAUAUAUUAUGUGAAACAUGAGGAUCACCCAUGUAAUAUGAUGGAUAUAAAUAGAAGGCUCAUUUA | 33 | 24.4 | – | –
AUUUAGUGCGAGAAGGCGUGGUCACAUGAGGAUCACCCAUGUCAGUACACGAGGAUAUCGAUUCACUGUAUAAACACAAGUGAC | – | – | 53.8 | 6.22
AUUUAUGGCCAGAAGGACAUGAGGAUCACCCAUGUAGGAUAUGGACGAUUUUACUCGGCGGUUUGUUUAGGAAGCACCGGCGGU | – | – | 8 | 6.32
AUUUCGUUAUCAGGAUAUGGACAGGCCUGUCCGUAUUGAGACAGUAACAUGAGGAUCACCCAUGUCCAGAAGGGAUCGAAGUAU | 57 | 46.7 | – | –
AUUUUACAUGAGGAUCACCCAUGUUUUGGCGGGUCAGGAUAUAGAUCGGAUGAGUUCUGUCUAGAAGGGACAUGUA | – | – | 77.5 | 71.6
AUUUUGCGAGGAUAUACAUGAGGAUCACCCAUGUACGCUCAGCAGGGUGAAGGCUCUUGUAGAAGGCGUUCUGA | 88.2 | 45.8 | – | –
AUUUUGUGAGGAUAUCAGGUGUGCUAGCGUACUGGUACAUCUGAGAAGGCACAUGAGGAUCACCCAUGUUUAUU | 26.6 | 60 | – | –
CAAAAGGAAGGAUAUGCAUCGGGAGGUGCUCAGCAUCAAAUACAUGAGGAUCACCCAUGUAGAAGGUCUGAAAA | 32.1 | 85.7 | – | –
CAACUGAGCGUAAAUUACCUGAACAUGAGGAUCACCCAUGUGGAGGAUAUUGACUUAGCAAAACUCGAGAAGGCCACUGGGUAG | 44.6 | 18.5 | – | –
CAAUAUAACACAGGAUAUGUCUCGUUUACAUGAGGAUCACCCAUGUCCGAAACAGAAGGGUGACCCGAUAUAGGACGUUGGGUG | – | – | 56.3 | 18
CAAUGCCUGUCGAUGCUCGACAUGAGGAUCACCCAUGUAUAGCAGGAUAUGCAGAACUGACUCGUGCAGAAGGGCUAUACCUAA | 25.8 | 61.1 | – | –
CAAUUUAUAACAGGAUAUGUAUUACAAUAGUUAAUAGAAGGGUUUAAUACAUGAGGAUCACCCAUGUCAUGUGUCAUAAUUACC | 33.5 | 28.8 | – | –
CAAUUUAUGUCAGGAUAUACAAUACAAUGAUUAGUAGAAGGGAUUAAUACAUGAGGAUCACCCAUGUCAUGUGUCAUAGUAACC | 23.9 | 19.4 | – | –
CAAUUUAUGUCAGGAUAUACAAUACAAUGAUUAGUAGAAGGGAUUAAUACAUGAGGAUCACCCAUGUCAUGUGUCAUCGUACCC | 28.1 | 23.3 | – | –
CACAUGGUUACAGGAUAUGUUAGGUUGCAGUUGAUUGGUUAUUAAAAUAUUACAGAAGGGUAAGACAUGAGGAUCACCCAUGUG | – | – | 175 | 97.5
CACAUUUUAACAGGAUAUGUAAGGUUGUUUAUUAUUGCAUUUACACUCAUUACAGAAGGGUUAUACAUGAGGAUCACCCAUGUG | – | – | 20.1 | 14.5
CACCGGCCCUAUGUGUUCUAGACAUGAGGAUCACCCAUGUAUAGAAGGGUCUUCGCGAAACGCAGACAGGAUAUGUACAGGAGU | 6.31 | 9.26 | – | –
CACCGUAACAGAGGAUAUCAAACAUGAGGAUCACCCAUGUAAUAAAUGAGAAUUUCGAAUGUACCUGAGAAGGCUGAAACCGGC | 35.6 | 41.1 | – | –
CACGCAUGUGGAGGAUAUGCAGUUAACAUAAGCGCAGAAGGCCACAUGAGGAUCACCCAUGUCCAGCAUUAGCUGAUGUUGAUC | 385 | 195 | – | –

Sequence | apparent Kd [1] [nM] | apparent Kd [2] [nM] | apparent Kd [3] [nM] | apparent Kd [4] [nM]
CACGGCGUAUCAGGAUAUGUGGGUGUCUGGACAUGAGGAUCACCCAUGUAAACAGUAUUAGCCGUGCAGAAGGGAUCCGCUGUA | – | – | 39 | 65.2
CACGUACAUGAGGAUCACCCAUGUUAGGAUAUGCCGGGUUAGAGCCAACUAAAAACCCGUAGAAGGGACGAAAC | 23.1 | 25.3 | – | –
CACGUCAGGAAACGGAGCGGCCAACAUGAGGAUCACCCAUGUGAGGAUAUGCCUACUAAAAGUAGGCAGAAGGCACAGAAGGCA | 38.2 | 160 | – | –
CACGUCCACACAGGAUAUGCUGGACUUUGUCCAGCAGAAGGGUGAAAACAUGAGGAUCACCCAUGUAGGACGUGUAUAUUUAAU | – | – | 488 | 43
CAGAAGUCAGGAUAUGCAUGGCGGGACUUGCGUCGUGGCGUGCAGAAGGGACAUGAGGAUCACCCAUGUAAAGA | 52.5 | 62.4 | – | –
CAGAAGUCAGGAUAUGCAUGGCGGGACUUGCGUCGUGGCGUGCAGAAGGGACAUGAGGAUCACCCAUGUAAAGC | 50.9 | 51.2 | – | –
CAGAGGAUGUAAGGAUAUCGUCAGGAAUACUGACGAGAAGGUACAUGAGGAUCACCCAUGUAACUCUAAUAAUAAUAACCUCUG | 12.6 | 16.4 | – | –
CAGCCCUGAGGAUAUCCAUCCUUGUACAUGAGGAUCACCCAUGUUUCCCUCUGGGCUUUCGGAGAAGGCAGGUAUC | 61 | 61.7 | – | –
CAGCGAAAGCUGAAUCUGUAGAGAGAGGAUAUACAAGAUAUCAUCCAUACAUGAGGAUCACCCAUGUAGAAGGCUCUCUACAGU | 5.03 | 7.23 | – | –
CAGCGAUAGCUAAAGUAUCUAUCAGAGGAUAUUUAUGAAACAUGAGGAUCACCCAUGUGACACUGGGAGAAGGCUGAUAGAUAG | – | – | 10.1 | 5.25
CAGCGAUAGCUGAACAAUCUAUCUGAGGAUAUCAUGAAUAAACAUGAGGAUCACCCAUGUAAAUAUGAGAAGGCAGAUAGAUUG | – | – | 4.82 | 4.78
CAGCGAUAGCUGAACAAUCUAUCUGAGGAUAUUCAUAUUAAAACAUGAGGAUCACCCAUGUAUUGGGAGAAGGCAGAUAGAUUG | – | – | 42.1 | 6.53
CAGCGCUGUCGAGAGGAUAUGCUGUGAUGGACAUGAGGAUCACCCAUGUUAGCGAUAGCAUUACUGUAGAAGGCUCUACAGCUGC | – | – | 13.4 | 12.8
CAGCUGAAAGUGAGGAUAUAGACUGCUUCGGCAGUCUAGAAGGCACAUGAGGAUCACCCAUGUCUCAACAGCUG | 16.6 | 70.2 | – | –
CAGGUAGACUGAGGAUAUACAAAGACCUAGUUUAUCUAGGUCAAAAUCACAUGAGGAUCACCCAUGUAGAAGGCAGUCUGCCUG | 15.7 | 26 | – | –
CAGGUAGACUGAGGAUAUACAAUAAAGACCUAGUCUAUCUAGGUCUCCACAUGAGGAUCACCCAUGUAGAAGGCAGUCUGCCUG | 18.1 | 44.2 | – | –
CAGGUAGCUACAGGAUAUACACAGCUCAGUAAACUGAGCAAAAGAUCUACAUGAGGAUCACCCAUGUAGAAGGGUAGCUGCCUG | 17.1 | 18.2 | – | –
CAGUACUGAGGAUAUACAUGAGGAUCACCCAUGUAUCCUAGCUAGGAAACUAGCAAAAGUAGAAGGCAGUACUG | 16 | 156 | – | –
CAGUACUGAGGAUAUACAUGAGGAUCACCCAUGUGCUCGAAGUAGGAUACUACUAUUAGUAGAAGGCAGUACUG | 16.1 | 76.8 | – | –
CAGUACUGAGGAUAUACAUGAGGAUCACCCAUGUGUUCCAGCUAGGAAACUAGCAAUAGUAGAAGGCAGUACUG | 20.1 | 315 | – | –
CAGUACUGAGGAUAUACAUGAGGAUCACCCAUGUGUUCCAGCUAGGAAACUAGCAGAAGUAGAAGGCAGUACUG | 24.6 | 441 | – | –
